In ChEMBL document CHEMBL1765003, “Discovery of (1S,2R,3R)-2,3-dimethyl-2-phenyl-1-sulfamidocyclopropanecarboxylates: novel and highly selective aggrecanase inhibitors” (J Med Chem, 2011):

Legend:
[1] = target: T1, A disintegrin and metalloproteinase with thrombospondin motifs 4 (Homo sapiens, UniProt O75173); experiment: Inhibition of human recombinant aggrecanase 1 after 150 mins by fluorescence plate reader
T1 sequence (O75173 whole entry): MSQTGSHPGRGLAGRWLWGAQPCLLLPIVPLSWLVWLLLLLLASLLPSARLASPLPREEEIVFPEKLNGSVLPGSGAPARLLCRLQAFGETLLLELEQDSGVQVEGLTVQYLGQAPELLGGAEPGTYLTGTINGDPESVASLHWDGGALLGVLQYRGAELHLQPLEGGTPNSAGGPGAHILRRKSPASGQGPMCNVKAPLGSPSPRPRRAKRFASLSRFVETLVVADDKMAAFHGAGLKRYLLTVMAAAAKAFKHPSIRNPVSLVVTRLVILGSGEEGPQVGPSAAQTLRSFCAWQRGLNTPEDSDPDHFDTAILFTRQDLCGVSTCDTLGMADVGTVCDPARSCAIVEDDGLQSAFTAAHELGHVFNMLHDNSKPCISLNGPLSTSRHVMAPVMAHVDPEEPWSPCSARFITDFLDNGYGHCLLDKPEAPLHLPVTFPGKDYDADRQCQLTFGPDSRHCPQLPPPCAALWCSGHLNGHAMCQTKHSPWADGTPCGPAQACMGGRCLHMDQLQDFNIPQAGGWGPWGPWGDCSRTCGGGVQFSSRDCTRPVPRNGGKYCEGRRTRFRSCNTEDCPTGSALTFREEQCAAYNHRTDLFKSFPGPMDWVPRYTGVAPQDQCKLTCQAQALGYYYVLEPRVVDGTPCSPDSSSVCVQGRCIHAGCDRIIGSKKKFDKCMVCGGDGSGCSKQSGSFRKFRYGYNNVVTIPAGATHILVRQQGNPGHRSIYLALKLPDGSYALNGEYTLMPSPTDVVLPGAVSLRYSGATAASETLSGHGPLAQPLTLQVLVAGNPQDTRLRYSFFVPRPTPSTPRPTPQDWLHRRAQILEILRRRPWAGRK

[2] = target: T2, A disintegrin and metalloproteinase with thrombospondin motifs 5 (Homo sapiens, UniProt Q9UNA0); experiment: Inhibition of human recombinant aggrecanase 2 after 150 mins by fluorescence plate reader
T2 sequence (Q9UNA0 whole entry): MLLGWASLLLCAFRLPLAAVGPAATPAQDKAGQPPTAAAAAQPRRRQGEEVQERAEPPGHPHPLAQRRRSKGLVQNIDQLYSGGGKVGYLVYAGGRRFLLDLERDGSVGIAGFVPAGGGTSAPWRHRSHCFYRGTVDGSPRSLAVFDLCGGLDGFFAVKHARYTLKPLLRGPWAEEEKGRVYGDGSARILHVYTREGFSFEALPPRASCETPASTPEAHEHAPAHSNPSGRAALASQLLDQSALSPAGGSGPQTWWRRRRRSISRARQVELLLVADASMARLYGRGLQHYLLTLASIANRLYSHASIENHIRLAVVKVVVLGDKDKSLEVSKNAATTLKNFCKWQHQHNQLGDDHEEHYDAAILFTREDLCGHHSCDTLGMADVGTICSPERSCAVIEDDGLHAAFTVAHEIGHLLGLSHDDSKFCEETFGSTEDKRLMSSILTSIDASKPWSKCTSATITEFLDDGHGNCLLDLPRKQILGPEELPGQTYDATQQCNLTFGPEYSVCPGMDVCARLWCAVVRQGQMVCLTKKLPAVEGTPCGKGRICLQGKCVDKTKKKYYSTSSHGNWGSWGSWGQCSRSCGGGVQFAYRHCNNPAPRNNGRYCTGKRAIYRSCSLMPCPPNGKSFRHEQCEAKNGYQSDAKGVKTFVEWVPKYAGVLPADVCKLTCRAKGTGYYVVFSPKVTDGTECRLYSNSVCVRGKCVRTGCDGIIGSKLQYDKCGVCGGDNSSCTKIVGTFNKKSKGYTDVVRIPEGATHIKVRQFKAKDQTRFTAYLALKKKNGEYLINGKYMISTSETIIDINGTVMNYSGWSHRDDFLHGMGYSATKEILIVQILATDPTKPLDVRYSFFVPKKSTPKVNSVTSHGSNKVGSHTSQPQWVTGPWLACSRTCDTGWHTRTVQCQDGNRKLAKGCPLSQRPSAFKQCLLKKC

[3] = target: Matrix metalloproteinase-14 (Homo sapiens, UniProt P50281); experiment: Inhibition of human recombinant MMP14 after 60 mins by fluorescence plate reader
Outline: (§1)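 Recombinant human enzyme at 20 ng/mL with 10 μM MOCAc-Lys-Pro-Leu-Gly-Leu-A2pr(Dnp)-Ala-Arg-NH₂, in 100 mM Tris-HCl pH 7.5, 150 mM NaCl, 10 mM CaCl₂, 0.05% Brij-35. Enzyme pretreated with inhibitor for 15 min at 25 °C, then substrate added. Fluorescence (ex 325, em 405 nm) read at 60 min. IC50 taken from three points in the linear range; mean of ≥2 determinations.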

[4] = target: Disintegrin and metalloproteinase domain-containing protein 17 (Homo sapiens, UniProt P78536); experiment: Inhibition of human recombinant TACE after 60 mins by fluorescence plate reader
Outline: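 rh-TACE at 80 ng/mL with 10 μM MCA-Pro-Leu-Ala-Gln-Ala-Val-Dpa-Arg-Ser-Ser-Ser-Arg-NH₂, in 100 mM Tris-HCl pH 7.5, 150 mM NaCl, 10 mM CaCl₂, 0.05% Brij-35. Inhibitor preincubated for 15 min at 25 °C. Fluorescence (ex 325/em 405 nm) read at 60 min. IC50 from three linear-range points; mean of ≥2.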

[5] = target: T3, Interstitial collagenase (Homo sapiens, UniProt P03956); experiment: Inhibition of human recombinant MMP1 after 60 mins by fluorescence plate reader; outline: as §1
T3 sequence (P03956 whole entry): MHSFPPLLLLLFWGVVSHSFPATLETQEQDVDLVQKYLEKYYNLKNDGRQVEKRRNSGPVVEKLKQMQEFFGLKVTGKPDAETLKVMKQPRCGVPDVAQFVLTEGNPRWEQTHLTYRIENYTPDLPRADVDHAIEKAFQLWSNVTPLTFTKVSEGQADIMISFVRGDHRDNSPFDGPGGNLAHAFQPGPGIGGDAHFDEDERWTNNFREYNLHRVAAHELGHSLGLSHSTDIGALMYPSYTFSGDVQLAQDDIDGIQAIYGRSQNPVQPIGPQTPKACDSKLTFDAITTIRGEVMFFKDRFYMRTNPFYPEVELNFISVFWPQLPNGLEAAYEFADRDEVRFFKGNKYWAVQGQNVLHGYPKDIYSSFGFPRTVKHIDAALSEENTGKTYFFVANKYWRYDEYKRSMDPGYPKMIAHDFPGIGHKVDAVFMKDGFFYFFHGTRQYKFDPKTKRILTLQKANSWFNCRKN

[6] = Volume of distribution at steady state in Sprague-Dawley rat at 1 mg/kg, iv; format: ADME, organism-based; set-up: dose 1 mg/kg, route intravenous; settings: in vivo, read-out: Vdss
Outline: (§2)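 Intravenous dose of 1 mg/kg. Blood sampled at 0.50, 1, 2, 4, 8 and 24 h. Plasma obtained by centrifugation at 10 000 rpm for 5 min and kept at −20 °C until analysis.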

[7] = target: Cytochrome P450 2C19 (Homo sapiens, UniProt P33261); experiment: Inhibition of CYP2C19 at up to 50 uM; format: ADME
[8] = Half life in Sprague-Dawley rat at 10 mg/kg, po; format: ADME, organism-based; set-up: dose 10 mg/kg, route oral; settings: in vivo
[9] = AUC in Sprague-Dawley rat at 10 mg/kg, po; format: ADME, organism-based; set-up: dose 10 mg/kg, route oral; settings: plasma
[10] = target: Cytochrome P450 2C9 (Homo sapiens, UniProt P11712); experiment: Inhibition of CYP2C9 at up to 50 uM; format: ADME
[11] = target: T4, Cytochrome P450 2A6 (Homo sapiens, UniProt P11509); experiment: Inhibition of CYP2A6 at up to 50 uM; format: ADME
T4 sequence (P11509 whole entry): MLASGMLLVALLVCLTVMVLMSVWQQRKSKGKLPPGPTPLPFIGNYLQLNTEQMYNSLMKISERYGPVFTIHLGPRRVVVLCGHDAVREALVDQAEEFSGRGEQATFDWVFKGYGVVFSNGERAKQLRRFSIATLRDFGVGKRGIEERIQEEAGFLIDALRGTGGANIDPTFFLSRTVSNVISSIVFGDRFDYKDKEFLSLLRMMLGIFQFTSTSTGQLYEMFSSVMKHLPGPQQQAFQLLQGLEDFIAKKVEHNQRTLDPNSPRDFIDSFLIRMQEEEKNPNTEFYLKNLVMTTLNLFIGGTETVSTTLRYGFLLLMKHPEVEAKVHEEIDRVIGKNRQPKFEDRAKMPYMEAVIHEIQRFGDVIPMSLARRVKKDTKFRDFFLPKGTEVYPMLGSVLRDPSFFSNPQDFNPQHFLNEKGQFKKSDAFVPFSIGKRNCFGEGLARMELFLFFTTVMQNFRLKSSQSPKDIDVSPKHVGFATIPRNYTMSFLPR

[12] = target: Cytochrome P450 2D6 (Homo sapiens, UniProt P10635); experiment: Inhibition of CYP2D6 at up to 50 uM; format: ADME
[13] = Clearance in Sprague-Dawley rat at 1 mg/kg, iv; format: ADME, organism-based; set-up: dose 1 mg/kg, route intravenous; settings: in vivo; outline: as §2
[14] = target: T5, Cytochrome P450 1A2 (Homo sapiens, UniProt P05177); experiment: Inhibition of CYP1A2 at up to 50 uM; format: ADME
T5 sequence (P05177 whole entry): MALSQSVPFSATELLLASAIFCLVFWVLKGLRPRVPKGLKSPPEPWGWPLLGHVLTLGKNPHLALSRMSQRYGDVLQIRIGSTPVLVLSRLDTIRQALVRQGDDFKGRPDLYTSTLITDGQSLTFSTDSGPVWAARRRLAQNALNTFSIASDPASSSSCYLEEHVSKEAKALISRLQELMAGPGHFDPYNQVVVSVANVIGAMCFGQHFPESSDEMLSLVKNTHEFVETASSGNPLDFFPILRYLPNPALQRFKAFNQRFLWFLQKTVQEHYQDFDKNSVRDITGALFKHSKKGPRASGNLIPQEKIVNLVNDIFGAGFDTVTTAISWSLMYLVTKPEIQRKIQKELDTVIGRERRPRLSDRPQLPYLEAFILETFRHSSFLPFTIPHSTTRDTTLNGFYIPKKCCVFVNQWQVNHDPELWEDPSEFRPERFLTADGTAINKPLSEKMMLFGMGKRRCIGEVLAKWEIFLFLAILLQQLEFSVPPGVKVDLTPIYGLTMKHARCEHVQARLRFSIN

[15] = target: Cytochrome P450 3A4 (Homo sapiens, UniProt P08684); experiment: Inhibition of CYP3A4 at up to 50 uM; format: ADME
[16] = Oral bioavailability in Sprague-Dawley rat at 10 mg/kg; format: ADME, organism-based; settings: Sprague-Dawley, in vivo
[17] = Cmax in Sprague-Dawley rat at 10 mg/kg, po; format: ADME, organism-based; set-up: dose 10 mg/kg, route oral; settings: in vivo
[18] = organism: Homo sapiens; experiment: Selectivity ratio of IC50 for human recombinant MMP14 to IC50 for human recombinant aggrecanase 2

Disintegrin and metalloproteinase domain-containing protein 17, sequence (P78536 whole entry, the tested form may be a part): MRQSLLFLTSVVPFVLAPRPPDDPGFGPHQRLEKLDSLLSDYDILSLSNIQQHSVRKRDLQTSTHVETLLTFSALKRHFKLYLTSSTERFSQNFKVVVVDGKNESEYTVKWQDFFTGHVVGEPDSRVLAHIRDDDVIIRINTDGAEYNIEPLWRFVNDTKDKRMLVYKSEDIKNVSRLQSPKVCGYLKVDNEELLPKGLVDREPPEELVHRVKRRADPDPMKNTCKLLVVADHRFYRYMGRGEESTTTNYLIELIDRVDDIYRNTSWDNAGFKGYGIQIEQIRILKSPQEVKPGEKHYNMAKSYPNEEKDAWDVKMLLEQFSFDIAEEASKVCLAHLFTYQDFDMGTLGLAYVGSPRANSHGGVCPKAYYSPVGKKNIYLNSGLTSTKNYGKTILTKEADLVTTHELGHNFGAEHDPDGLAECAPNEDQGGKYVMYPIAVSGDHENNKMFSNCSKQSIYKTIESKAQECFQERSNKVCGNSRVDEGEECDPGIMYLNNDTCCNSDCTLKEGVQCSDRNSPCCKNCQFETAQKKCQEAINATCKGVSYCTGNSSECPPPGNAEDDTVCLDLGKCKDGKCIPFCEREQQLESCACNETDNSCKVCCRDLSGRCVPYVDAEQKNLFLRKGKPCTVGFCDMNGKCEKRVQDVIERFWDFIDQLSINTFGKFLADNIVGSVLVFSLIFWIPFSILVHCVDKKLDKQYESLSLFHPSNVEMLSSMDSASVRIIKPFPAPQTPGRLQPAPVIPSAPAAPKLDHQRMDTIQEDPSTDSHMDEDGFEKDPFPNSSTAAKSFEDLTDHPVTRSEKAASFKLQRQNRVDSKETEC
Cytochrome P450 3A4, sequence (P08684 whole entry): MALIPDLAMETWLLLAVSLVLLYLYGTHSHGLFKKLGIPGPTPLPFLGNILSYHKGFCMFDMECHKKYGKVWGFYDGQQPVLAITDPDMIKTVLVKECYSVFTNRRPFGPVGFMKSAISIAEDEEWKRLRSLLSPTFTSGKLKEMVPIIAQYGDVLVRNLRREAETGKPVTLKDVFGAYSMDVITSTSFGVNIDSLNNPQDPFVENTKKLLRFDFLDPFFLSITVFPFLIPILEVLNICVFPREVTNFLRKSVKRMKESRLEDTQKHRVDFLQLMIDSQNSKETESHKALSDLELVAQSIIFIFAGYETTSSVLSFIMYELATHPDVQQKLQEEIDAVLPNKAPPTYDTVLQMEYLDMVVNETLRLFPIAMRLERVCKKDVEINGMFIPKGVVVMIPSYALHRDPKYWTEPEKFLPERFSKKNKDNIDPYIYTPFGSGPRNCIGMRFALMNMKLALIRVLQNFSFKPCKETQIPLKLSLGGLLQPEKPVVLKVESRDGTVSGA
Cytochrome P450 2C19, sequence (P33261 whole entry): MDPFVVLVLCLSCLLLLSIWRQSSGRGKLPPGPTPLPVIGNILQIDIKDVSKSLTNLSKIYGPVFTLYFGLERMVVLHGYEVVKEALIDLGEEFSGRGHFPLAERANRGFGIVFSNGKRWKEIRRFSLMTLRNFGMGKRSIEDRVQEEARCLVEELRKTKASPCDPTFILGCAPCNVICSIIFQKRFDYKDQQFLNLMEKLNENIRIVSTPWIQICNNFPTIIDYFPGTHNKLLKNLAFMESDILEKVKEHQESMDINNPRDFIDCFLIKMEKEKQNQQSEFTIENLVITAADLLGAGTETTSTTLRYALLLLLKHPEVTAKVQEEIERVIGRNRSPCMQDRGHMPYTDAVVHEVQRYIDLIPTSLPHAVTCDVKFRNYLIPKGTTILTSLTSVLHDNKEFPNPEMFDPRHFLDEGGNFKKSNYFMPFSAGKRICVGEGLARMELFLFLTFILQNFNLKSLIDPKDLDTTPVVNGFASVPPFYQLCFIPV
Cytochrome P450 2D6, sequence (P10635 whole entry): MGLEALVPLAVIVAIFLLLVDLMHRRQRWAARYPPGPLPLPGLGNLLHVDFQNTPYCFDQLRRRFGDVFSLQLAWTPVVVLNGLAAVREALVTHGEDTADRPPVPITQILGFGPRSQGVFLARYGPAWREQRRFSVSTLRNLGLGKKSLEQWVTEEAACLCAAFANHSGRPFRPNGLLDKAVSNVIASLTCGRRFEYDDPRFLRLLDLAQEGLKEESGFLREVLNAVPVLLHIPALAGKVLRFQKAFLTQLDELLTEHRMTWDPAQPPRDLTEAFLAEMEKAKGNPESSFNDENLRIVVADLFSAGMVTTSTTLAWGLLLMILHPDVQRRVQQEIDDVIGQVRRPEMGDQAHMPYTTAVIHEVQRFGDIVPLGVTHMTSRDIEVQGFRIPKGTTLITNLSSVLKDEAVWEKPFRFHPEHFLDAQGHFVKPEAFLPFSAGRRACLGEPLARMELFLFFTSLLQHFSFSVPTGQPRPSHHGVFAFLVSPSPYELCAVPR
Cytochrome P450 2C9, sequence (P11712 whole entry): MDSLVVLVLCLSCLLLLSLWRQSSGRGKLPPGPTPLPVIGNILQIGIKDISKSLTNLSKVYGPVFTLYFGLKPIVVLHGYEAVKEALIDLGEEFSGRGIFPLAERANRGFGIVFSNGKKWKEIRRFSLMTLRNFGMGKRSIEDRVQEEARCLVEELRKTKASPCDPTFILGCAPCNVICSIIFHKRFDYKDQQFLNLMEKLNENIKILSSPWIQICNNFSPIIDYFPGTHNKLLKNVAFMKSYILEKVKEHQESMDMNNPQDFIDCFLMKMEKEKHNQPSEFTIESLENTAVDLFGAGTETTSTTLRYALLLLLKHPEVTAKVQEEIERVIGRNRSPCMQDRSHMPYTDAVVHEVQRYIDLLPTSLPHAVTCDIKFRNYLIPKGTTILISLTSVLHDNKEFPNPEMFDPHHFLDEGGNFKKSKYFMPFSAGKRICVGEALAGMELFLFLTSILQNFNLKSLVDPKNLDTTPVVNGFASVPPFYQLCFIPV

Compound	IC50 [1] [nM]	IC50 [2] [nM]	IC50 [3] [nM]	IC50 [4] [nM]	IC50 [5] [nM]	further results
O=C(NO)c1nc2ccccc2c2c1CN(c1ccc(OCc3ccccc3)cc1)C2=O	210	950	–	–	–	–
C[C@@H]1CN(S(=O)(=O)N[C@@]2(C(=O)O)[C@H](C)[C@]2(C)c2ccccc2)CCN1c1cc(C(F)F)on1	–	17	> 10000	> 10000	> 10000	Vd [6]: 1.9 L/kg; inhibition (INH) [7]: Not Active; half-life [8]: 1.9 h; AUC [9]: 17.8 µM·h; inhibition (INH) [10]: Not Active; inhibition (INH) [11]: Not Active; inhibition (INH) [12]: Not Active; clearance [13]: 11.7 mL/min/kg; inhibition (INH) [14]: Not Active; inhibition (INH) [15]: Not Active; bioavailability [16]: 64%; Cmax [17]: 4.9 µM
C[C@@H]1CN(S(=O)(=O)N[C@@]2(C(=O)O)[C@H](C)[C@@H]2c2ccccc2)CCN1c1ccc(Cl)cc1	–	37	2100	> 10000	> 10000	Ratio IC50 [18]: 10

Compounds with a lower IC50 [2], results first:

IC50 [1] [nM]	IC50 [2] [nM]	IC50 [3] [nM]	IC50 [4] [nM]	IC50 [5] [nM]	Compound	further results
1.1	1.4	–	–	–	CC1(C)C[C@@H](O)CN(S(=O)(=O)c2ccc(OCc3ccc(Cl)cc3Cl)cc2)[C@H]1C(=O)NO	–
3	12	> 10000	430	> 10000	O=C(NO)[C@@H](NCC1CC1)[C@@H](Cc1cccc(O)c1)C(=O)N[C@H]1c2ccccc2C[C@H]1O	–
